Experimental data from PMC8210434 (ACS Omega, 2021).

Columns and labels:
human AT1R = target: T1, human AT1R (Homo sapiens, UniProt P30556); experiment: AT1R competitive binding assay; conditions: 10 μM
T1 sequence (P30556 1-359): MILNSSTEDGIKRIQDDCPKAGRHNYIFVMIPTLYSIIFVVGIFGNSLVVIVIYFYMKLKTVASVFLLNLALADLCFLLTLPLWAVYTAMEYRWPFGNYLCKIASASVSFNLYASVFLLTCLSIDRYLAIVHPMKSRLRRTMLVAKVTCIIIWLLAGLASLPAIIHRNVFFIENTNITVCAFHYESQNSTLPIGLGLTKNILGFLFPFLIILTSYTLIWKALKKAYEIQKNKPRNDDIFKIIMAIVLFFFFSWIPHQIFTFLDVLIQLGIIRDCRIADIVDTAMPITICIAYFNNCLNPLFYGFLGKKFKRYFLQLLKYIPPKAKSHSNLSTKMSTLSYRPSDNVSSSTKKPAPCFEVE

[1] = Liver microsome stability assay, rat; format: in vitro ADME; conditions: liver microsomes, pH 7.4
[2] = In vivo pharmacokinetic study in rats; conditions: male, Sprague Dawley, rat, plasma
[3] = Liver microsome stability assay, human; format: in vitro ADME; conditions: liver microsomes, pH 7.4
[4] = Human hepatocytes metabolic stability assay; format: in vitro ADME; conditions: cryopreserved hepatocytes
[5] = Plasma protein binding by equilibrium dialysis, rat; format: in vitro ADME; conditions: pH 7.4
[6] = Plasma protein binding by equilibrium dialysis, human; format: in vitro ADME; conditions: pH 7.4
[7] = Caco-2 cell permeability assay; format: in vitro ADME; conditions: human, Caco-2, pH 7.4
CYP1A2 = target: T2, CYP1A2 (Homo sapiens, UniProt P05177); experiment: CYP inhibition assay, CYP1A2; format: in vitro ADME
T2 sequence (P05177 1-516): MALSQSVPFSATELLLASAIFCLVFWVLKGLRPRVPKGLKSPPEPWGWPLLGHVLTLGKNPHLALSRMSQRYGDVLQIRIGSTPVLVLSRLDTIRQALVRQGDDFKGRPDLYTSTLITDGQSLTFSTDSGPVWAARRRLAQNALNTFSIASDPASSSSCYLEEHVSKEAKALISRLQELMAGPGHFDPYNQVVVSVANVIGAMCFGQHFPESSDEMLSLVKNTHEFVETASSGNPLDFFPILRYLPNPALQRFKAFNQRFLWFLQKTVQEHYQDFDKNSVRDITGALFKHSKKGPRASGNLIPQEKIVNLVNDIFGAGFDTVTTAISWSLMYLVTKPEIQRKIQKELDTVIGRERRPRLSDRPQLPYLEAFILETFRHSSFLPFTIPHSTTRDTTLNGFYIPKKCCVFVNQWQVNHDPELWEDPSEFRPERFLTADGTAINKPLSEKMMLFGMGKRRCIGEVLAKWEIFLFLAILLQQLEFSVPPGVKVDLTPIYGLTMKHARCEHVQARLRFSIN

CYP2C8 = target: T3, CYP2C8 (Homo sapiens, UniProt P10632); experiment: CYP inhibition assay, CYP2C8; format: in vitro ADME
T3 sequence (P10632 1-490): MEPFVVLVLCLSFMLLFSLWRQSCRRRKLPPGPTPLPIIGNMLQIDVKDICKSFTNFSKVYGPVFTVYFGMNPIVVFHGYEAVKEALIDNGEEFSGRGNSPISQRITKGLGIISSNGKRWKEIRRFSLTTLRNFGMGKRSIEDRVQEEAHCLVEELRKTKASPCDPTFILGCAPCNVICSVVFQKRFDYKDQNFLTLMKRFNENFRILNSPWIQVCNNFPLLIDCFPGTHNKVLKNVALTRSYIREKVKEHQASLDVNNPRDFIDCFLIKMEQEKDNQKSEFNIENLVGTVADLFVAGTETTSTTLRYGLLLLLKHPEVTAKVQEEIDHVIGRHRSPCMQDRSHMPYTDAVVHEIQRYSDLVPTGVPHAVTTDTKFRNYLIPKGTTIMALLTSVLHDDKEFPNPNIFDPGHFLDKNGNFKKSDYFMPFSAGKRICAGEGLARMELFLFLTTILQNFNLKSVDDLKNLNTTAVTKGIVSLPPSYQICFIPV

CYP2C9 = CYP2C9 (Homo sapiens, UniProt P11712); experiment: CYP inhibition assay, CYP2C9; format: in vitro ADME
Chain of CYP2C9 (P11712 whole entry): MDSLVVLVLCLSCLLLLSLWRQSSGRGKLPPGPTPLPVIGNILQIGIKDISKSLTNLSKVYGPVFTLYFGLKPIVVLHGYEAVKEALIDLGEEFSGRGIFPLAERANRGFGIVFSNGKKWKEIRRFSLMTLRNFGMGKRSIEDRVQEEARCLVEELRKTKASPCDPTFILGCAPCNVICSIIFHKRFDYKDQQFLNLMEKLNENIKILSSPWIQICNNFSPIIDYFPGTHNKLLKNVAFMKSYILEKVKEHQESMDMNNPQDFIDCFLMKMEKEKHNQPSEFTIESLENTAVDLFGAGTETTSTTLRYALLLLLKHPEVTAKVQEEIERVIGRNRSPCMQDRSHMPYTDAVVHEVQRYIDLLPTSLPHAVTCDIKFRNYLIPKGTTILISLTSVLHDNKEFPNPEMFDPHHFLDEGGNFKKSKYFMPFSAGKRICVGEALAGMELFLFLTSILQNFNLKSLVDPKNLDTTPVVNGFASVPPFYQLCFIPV

CYP2C19 = CYP2C19 (Homo sapiens, UniProt P33261); experiment: CYP inhibition assay, CYP2C19; format: in vitro ADME
Chain of CYP2C19 (P33261 whole entry): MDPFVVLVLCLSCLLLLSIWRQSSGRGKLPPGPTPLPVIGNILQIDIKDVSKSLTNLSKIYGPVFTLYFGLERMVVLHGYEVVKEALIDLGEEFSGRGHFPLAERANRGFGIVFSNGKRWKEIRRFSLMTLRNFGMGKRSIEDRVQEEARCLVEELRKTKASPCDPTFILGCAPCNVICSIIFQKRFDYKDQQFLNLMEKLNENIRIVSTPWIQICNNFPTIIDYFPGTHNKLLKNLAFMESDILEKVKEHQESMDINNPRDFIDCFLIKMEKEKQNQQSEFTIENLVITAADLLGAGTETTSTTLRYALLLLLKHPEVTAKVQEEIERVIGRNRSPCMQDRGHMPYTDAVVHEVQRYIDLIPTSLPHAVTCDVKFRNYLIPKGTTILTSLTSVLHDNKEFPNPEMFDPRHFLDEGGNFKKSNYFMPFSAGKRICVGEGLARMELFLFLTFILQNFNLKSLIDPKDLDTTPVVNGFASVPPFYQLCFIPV

CYP2D6 = CYP2D6 (Homo sapiens, UniProt P10635); experiment: CYP inhibition assay, CYP2D6; format: in vitro ADME
Chain of CYP2D6 (P10635 whole entry): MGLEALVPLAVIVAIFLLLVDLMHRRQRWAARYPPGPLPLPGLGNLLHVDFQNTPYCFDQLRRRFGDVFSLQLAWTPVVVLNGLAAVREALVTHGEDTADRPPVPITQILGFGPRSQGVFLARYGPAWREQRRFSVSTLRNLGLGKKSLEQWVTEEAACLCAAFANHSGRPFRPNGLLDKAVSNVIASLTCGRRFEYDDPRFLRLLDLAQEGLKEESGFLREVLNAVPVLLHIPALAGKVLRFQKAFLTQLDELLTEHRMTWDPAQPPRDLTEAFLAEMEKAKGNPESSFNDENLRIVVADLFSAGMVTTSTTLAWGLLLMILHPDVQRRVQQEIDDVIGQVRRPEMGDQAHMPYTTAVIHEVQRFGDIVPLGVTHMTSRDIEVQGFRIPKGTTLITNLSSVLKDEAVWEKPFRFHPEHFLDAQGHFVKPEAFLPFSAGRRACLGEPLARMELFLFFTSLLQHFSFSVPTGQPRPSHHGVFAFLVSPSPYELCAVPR

CYP3A4 = CYP3A4 (Homo sapiens, UniProt P08684); experiment: CYP inhibition assay, CYP3A4; format: in vitro ADME
Chain of CYP3A4 (P08684 whole entry): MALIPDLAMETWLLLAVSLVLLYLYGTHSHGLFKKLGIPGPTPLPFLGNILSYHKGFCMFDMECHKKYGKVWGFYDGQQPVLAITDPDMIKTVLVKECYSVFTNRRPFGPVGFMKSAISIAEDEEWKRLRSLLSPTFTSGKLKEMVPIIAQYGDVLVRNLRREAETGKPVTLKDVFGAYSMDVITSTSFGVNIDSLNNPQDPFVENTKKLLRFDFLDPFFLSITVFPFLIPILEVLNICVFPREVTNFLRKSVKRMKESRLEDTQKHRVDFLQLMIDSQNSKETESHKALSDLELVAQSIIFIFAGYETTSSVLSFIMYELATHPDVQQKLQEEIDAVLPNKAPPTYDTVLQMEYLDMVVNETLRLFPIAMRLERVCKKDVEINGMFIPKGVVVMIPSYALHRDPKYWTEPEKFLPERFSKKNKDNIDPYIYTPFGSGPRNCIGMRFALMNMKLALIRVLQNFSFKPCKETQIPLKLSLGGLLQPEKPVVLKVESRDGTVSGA

hERG channel = hERG channel (Homo sapiens, UniProt Q12809); experiment: hERG patch clamp assay; format: cell-based
Chain of hERG channel (Q12809 whole entry): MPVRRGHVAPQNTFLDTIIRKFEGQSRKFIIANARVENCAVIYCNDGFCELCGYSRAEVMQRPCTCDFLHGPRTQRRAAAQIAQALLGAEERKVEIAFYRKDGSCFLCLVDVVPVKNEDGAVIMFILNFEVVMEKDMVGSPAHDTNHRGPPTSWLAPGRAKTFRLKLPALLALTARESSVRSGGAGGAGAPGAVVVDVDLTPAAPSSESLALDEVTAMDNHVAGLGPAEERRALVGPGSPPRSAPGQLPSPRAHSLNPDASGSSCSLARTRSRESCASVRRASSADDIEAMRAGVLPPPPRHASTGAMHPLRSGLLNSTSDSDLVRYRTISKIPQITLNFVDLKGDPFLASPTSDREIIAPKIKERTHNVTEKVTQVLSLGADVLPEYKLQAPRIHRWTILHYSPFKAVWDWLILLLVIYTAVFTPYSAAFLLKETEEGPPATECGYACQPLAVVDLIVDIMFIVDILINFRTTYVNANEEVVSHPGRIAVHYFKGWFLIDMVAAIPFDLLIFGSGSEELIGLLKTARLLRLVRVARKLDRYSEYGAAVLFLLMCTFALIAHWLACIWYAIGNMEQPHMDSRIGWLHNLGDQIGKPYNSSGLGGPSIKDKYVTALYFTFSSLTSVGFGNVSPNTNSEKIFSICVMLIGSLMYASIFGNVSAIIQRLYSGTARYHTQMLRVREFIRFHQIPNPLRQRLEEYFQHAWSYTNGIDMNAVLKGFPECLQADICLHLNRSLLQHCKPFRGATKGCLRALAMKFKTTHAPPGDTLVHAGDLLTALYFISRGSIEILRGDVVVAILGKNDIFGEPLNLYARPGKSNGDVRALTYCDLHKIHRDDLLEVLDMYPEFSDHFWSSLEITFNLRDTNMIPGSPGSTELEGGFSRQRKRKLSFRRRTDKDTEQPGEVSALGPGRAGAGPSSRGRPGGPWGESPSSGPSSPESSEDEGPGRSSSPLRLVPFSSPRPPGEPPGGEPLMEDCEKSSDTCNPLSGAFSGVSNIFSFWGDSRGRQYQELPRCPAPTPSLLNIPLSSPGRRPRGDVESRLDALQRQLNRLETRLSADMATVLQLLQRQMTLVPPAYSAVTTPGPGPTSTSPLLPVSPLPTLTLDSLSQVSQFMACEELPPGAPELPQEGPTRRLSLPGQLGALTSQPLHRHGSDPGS

NG108-15 cells = experiment: NG108-15 neurite outgrowth assay; format: cell-based; conditions: 1 μM compound, 0.1 μM angiotensin II, three days
CCI rats = experiment: Chronic constriction injury; format: in vivo, Sprague–Dawley rats; conditions: orally dosed
rats = experiment: Non-GLP 7-day acute rat toxicity study; format: in vivo, Sprague Dawley rats
Procedure, shortened: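 Rats received test compound daily for 7 days (non-GLP) at 200, 400 and 800 mg/kg/day, alongside a vehicle group. Endpoints were adverse events, laboratory abnormalities, salivary discharge scored 1 h after dosing, and gross anatomy of kidneys, hearts and livers compared with vehicle.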

AT2R = conditions: read-out: IC50 measured via a radiolabeled ligand-binding assay; cited from earlier work
monkeys = conditions: 39 weeks of chronic dosing; cited from earlier work

Q: With `COc1ccc2c(c1OCc1ccc(OC(F)(F)F)cc1)C[C@@H](C(=O)O)N(c1nc3ccc(F)cc3o1)C2` [Compound 28] as the molecule, how does the “hAT1R antagonistic activity at the highest tested concentration” value (human AT1R) read?
A: none of them showed any hAT1R antagonistic activity

Q: Which results are given for `COc1ccc2c(c1OCc1ccccc1)C[C@@H](C(=O)O)N(C(=O)C(c1ccccc1)c1ccccc1)C2` [EMA401]?
A: CLint scaled at 1 μM [1]: 25.9 ± 1 mL/min/kg; clearance ([2]; iv, 1 mg/kg): 14 ± 1 mL/min/kg; half-life ([2]; iv, 1 mg/kg): 96 ± 18 min; AUC(0-t) ([2]; po, 10 mg/kg): 1470 ± 709 ng·h/mL; Cmax ([2]; po, 10 mg/kg): 470 ± 197 ng/mL; bioavailability ([2]; po, 10 mg/kg): 12 ± 6%; CLint scaled at 1 μM [3]: 25 ± 1.1 mL/min/kg; CLint scaled at 1 μM [4]: 66 mL/min/kg; fraction unbound at 6 h, 1 μM [5]: < 0.001; fraction unbound at 6 h, 1 μM [6]: < 0.001; Papp A→B at 90 min, 10 µM [7]: 3.3 ± 0.3 ×10⁻⁶ cm/s; Papp B→A at 90 min, 10 µM [7]: 24.5 ×10⁻⁶ cm/s; IC50 (CYP1A2): > 50 µM; IC50 (CYP2C8): 20 µM; IC50 (CYP2C9): 7.4 µM; IC50 (CYP2C19): > 50 µM; IC50 (CYP2D6): > 50 µM; IC50 (CYP3A4): > 50 µM; IC50 (hERG channel): > 10 µM; hERG potassium channel activity (hERG channel; concentrations up to 10 μM): no hERG potassium channel activity; effect on neurite outgrowth induced by angiotensin II (NG108-15 cells): abolished neurite outgrowth induced by angiotensin II; paw withdrawal threshold responsive to tactile stimulation (von Frey) (CCI rats): significantly increased paw withdrawal threshold; salivary discharge (rats; rat, 200, 400, and 800 mg/kg/day, 1 h after dosage): in high-, medium-, and low-dose groups; gross anatomy vs vehicle group (rats; rat, 7 days, kidneys, hearts, livers): no distinguishable gross anatomy differences; tolerability (rats; rat, oral gavage, 200, 400, and 800 mg/kg/day for 7 days): well tolerated with no serious adverse events or significant laboratory abnormalities; IC50 (AT2R): […]; toxicity finding after chronic dosing (monkeys): hepatotoxicity in monkeys

Q: Which “paw withdrawal threshold responsive to tactile stimulation (von Frey)” value (CCI rats) does the source give for `CC(C)C[C@H](CN)CC(=O)O` [pregabalin] here?
A: significantly increased paw withdrawal threshold
